Reference: ChEMBL document CHEMBL1641579, “Synthesis and biological evaluation of 7-substituted-1-(3-bromophenylamino)isoquinoline-4-carbonitriles as inhibitors of myosin light chain kinase and epidermal growth factor receptor” (Bioorg Med Chem, 2011)

Columns and labels:
[1] = target: Serine/threonine-protein kinase PLK1 (Homo sapiens) (UniProt P53350); assay: Inhibition of PLK1 assessed as residual activity at 10 uM
Method in brief: (§1)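 Panel screen by radioactive kinase assay at a single inhibitor concentration. Score is the percent activity remaining relative to DMSO controls (100%).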

[2] = target: Dual specificity mitogen-activated protein kinase kinase 1 (Homo sapiens) (UniProt Q02750); assay: Inhibition of MKK1 assessed as residual activity at 10 uM
Method in brief: (§2)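 Kinase panel screen run as a radioactive activity assay at single compound concentration. Score reported as percent activity remaining relative to DMSO controls (100%).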

[3] = target: Aurora kinase B (Homo sapiens) (UniProt Q96GD4); assay: Inhibition of aurora B assessed as residual activity at 10 uM; method in brief: as §1
[4] = target: T1, Serine/threonine-protein kinase STK11 (Homo sapiens) (UniProt Q15831); assay: Inhibition of LKB1 assessed as residual activity at 10 uM; method in brief: as §2
T1 sequence (whole entry): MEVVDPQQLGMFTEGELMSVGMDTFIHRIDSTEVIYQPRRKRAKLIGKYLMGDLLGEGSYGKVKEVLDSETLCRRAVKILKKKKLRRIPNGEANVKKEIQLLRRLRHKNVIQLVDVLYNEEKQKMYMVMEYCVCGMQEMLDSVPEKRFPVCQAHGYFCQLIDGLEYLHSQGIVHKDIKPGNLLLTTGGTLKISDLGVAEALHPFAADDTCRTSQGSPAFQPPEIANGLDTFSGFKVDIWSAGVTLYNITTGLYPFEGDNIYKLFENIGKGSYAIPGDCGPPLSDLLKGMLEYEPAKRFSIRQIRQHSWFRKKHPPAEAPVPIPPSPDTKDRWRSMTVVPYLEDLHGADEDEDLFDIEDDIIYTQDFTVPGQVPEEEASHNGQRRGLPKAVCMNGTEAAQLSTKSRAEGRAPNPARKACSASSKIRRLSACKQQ

[5] = target: T2, Serine/threonine-protein kinase Chk1 (Homo sapiens) (UniProt O14757); assay: Inhibition of CHK1 assessed as residual activity at 10 uM; method in brief: as §2
T2 sequence (whole entry): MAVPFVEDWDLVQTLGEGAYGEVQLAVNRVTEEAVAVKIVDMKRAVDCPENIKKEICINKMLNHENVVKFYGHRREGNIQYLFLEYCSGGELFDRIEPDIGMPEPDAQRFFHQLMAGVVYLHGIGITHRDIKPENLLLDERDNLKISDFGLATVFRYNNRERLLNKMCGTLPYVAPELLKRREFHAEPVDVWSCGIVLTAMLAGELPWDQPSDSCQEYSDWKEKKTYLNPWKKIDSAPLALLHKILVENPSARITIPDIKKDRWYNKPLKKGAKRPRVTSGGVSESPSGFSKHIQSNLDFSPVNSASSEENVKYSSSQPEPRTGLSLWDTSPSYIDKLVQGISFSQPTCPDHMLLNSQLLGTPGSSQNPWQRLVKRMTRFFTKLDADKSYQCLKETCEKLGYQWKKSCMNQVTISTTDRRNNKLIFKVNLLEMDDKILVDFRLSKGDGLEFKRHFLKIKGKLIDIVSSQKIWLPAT

[6] = target: Mitogen-activated protein kinase 9 (Homo sapiens) (UniProt P45984); assay: Inhibition of JNK2 assessed as residual activity at 10 uM; method in brief: as §2
[7] = Inhibition of PKA assessed as residual activity at 10 uM; method in brief: as §1
[8] = target: Serine/threonine-protein kinase N2 (Homo sapiens) (UniProt Q16513); assay: Inhibition of PRK2 assessed as residual activity at 10 uM; method in brief: as §1
[9] = target: Homeodomain-interacting protein kinase 1 (Homo sapiens) (UniProt Q86Z02); assay: Inhibition of HIPK1 assessed as residual activity at 10 uM; method in brief: as §2
[10] = target: Misshapen-like kinase 1 (Homo sapiens) (UniProt Q8N4C8); assay: Inhibition of MINK1 assessed as residual activity at 10 uM; method in brief: as §2
[11] = target: Mitogen-activated protein kinase kinase kinase 9 (Homo sapiens) (UniProt P80192); assay: Inhibition of MLK1 assessed as residual activity at 10 uM; method in brief: as §1
[12] = target: T3, Serine/threonine-protein kinase D1 (Homo sapiens) (UniProt Q15139); assay: Inhibition of PKDl assessed as residual activity at 10 uM; method in brief: as §1
T3 sequence (whole entry): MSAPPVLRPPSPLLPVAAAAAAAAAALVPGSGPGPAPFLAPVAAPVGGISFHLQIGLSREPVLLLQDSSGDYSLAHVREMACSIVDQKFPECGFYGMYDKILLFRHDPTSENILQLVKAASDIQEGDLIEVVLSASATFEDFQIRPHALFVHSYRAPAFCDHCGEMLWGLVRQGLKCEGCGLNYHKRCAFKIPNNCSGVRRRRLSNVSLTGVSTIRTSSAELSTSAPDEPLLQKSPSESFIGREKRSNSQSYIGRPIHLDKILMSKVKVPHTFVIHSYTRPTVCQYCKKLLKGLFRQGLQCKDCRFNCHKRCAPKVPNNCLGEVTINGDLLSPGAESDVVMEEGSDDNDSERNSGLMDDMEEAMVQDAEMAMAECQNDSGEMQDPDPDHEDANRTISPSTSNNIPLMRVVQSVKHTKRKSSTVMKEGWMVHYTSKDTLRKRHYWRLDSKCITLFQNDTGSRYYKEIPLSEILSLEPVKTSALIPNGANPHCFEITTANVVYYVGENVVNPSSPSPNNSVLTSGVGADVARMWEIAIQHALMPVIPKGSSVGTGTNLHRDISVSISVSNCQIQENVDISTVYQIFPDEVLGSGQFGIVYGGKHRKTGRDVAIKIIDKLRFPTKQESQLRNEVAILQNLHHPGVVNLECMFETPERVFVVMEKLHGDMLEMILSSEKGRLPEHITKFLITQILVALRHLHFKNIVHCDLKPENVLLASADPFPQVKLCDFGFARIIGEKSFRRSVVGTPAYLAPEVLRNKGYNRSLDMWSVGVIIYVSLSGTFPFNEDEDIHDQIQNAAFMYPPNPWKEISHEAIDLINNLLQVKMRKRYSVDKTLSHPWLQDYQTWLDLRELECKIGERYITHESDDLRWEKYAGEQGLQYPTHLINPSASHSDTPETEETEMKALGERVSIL

[13] = target: Fibroblast growth factor receptor 1 (Homo sapiens) (UniProt P11362); assay: Inhibition of FGFR1 assessed as residual activity at 10 uM; method in brief: as §2
[14] = target: Insulin-like growth factor 1 receptor (Homo sapiens) (UniProt P08069); assay: Inhibition of IGF1R assessed as residual activity at 10 uM; method in brief: as §2
[15] = target: Mitogen-activated protein kinase 1 (Homo sapiens) (UniProt P28482); assay: Inhibition of ERK2 assessed as residual activity at 10 uM; method in brief: as §2
[16] = target: MAP kinase-interacting serine/threonine-protein kinase 1 (Homo sapiens) (UniProt Q9BUB5); assay: Inhibition of MNK1 assessed as residual activity at 10 uM; method in brief: as §1
[17] = target: Glycogen synthase kinase-3 beta (Homo sapiens) (UniProt P49841); assay: Inhibition of GSK3-beta assessed as residual activity at 10 uM; method in brief: as §2
[18] = target: Proto-oncogene tyrosine-protein kinase Src (Homo sapiens) (UniProt P12931); assay: Inhibition of Src assessed as residual activity at 10 uM; method in brief: as §1
Proto-oncogene tyrosine-protein kinase Src (Homo sapiens), sequence (P12931 2-536 limits assumed): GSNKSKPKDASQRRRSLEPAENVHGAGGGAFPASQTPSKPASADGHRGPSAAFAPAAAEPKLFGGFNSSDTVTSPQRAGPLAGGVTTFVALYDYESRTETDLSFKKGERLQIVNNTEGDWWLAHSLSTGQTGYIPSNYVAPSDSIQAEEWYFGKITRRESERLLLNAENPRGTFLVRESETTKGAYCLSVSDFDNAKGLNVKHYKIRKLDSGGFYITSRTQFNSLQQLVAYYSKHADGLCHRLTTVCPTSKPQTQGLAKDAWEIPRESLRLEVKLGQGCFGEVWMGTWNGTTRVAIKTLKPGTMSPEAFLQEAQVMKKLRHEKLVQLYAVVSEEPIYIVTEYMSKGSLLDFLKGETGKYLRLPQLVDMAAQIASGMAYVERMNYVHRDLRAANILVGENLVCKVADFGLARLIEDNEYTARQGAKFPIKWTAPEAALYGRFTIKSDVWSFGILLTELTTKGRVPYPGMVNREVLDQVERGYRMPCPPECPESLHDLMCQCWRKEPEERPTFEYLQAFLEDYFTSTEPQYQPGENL

Dual specificity mitogen-activated protein kinase kinase 1 (Homo sapiens), sequence (Q02750 whole entry): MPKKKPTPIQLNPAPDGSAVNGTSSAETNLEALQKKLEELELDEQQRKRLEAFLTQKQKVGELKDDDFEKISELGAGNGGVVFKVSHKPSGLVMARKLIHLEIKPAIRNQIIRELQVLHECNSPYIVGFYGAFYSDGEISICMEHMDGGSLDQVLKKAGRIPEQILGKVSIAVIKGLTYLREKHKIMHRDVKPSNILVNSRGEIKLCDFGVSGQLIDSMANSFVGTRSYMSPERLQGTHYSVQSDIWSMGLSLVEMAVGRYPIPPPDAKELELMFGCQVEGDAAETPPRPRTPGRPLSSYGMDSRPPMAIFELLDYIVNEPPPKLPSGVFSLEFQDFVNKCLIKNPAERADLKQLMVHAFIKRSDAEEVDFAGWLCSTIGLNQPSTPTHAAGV
Serine/threonine-protein kinase N2 (Homo sapiens), sequence (Q16513 whole entry, looked up): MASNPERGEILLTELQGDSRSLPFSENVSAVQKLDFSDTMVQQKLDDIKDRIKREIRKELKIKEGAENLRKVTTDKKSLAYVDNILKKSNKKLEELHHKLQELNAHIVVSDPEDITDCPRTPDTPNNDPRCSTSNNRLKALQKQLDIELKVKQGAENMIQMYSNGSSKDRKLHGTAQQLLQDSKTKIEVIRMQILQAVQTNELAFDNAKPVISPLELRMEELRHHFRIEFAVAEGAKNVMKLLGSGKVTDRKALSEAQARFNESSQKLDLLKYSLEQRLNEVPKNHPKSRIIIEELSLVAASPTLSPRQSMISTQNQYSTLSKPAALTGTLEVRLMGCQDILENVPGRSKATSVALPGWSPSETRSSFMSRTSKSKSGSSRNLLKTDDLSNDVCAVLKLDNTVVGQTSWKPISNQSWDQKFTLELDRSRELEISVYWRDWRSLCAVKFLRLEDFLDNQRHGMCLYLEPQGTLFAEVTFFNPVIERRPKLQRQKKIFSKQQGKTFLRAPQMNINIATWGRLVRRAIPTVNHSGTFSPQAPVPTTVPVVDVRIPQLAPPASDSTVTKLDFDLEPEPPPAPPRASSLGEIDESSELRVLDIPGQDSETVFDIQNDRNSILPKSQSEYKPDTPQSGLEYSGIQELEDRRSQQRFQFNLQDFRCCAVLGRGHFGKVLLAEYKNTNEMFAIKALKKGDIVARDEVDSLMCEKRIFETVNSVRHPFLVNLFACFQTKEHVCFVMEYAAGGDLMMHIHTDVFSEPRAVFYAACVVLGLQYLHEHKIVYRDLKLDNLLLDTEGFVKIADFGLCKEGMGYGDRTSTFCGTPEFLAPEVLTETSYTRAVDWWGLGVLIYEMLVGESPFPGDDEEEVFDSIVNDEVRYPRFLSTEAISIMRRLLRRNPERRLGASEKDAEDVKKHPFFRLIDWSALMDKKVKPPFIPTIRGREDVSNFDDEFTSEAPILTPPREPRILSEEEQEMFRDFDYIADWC
Serine/threonine-protein kinase PLK1 (Homo sapiens), sequence (P53350 whole entry): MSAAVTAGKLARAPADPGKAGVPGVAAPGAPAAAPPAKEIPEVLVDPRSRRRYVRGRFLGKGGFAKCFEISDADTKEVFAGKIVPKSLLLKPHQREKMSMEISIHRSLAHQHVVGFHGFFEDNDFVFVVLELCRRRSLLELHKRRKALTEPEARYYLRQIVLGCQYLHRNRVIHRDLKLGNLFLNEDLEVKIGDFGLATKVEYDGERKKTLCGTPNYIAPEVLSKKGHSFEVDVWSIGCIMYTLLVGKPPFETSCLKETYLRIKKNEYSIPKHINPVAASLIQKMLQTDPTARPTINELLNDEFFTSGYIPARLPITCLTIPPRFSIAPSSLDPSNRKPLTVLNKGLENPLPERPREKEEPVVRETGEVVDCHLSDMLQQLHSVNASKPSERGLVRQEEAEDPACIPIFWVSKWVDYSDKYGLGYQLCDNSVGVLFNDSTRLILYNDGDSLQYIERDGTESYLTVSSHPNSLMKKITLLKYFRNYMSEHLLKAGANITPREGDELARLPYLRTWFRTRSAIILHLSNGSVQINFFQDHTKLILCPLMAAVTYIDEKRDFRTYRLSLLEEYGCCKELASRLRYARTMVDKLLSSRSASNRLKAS
Mitogen-activated protein kinase 9 (Homo sapiens), sequence (P45984 whole entry, looked up): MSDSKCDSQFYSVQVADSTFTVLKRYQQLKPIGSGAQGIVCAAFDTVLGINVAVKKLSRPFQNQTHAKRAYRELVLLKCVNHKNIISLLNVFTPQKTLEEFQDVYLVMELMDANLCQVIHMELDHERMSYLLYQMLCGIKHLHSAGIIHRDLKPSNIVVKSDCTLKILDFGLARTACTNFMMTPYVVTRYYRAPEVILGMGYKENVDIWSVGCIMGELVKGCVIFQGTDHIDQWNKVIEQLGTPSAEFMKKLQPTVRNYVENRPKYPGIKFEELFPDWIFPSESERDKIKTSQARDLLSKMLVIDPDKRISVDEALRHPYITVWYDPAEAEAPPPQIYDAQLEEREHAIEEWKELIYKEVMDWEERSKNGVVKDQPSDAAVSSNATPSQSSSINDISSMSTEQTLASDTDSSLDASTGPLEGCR
Mitogen-activated protein kinase kinase kinase 9 (Homo sapiens), sequence (P80192 whole entry, looked up): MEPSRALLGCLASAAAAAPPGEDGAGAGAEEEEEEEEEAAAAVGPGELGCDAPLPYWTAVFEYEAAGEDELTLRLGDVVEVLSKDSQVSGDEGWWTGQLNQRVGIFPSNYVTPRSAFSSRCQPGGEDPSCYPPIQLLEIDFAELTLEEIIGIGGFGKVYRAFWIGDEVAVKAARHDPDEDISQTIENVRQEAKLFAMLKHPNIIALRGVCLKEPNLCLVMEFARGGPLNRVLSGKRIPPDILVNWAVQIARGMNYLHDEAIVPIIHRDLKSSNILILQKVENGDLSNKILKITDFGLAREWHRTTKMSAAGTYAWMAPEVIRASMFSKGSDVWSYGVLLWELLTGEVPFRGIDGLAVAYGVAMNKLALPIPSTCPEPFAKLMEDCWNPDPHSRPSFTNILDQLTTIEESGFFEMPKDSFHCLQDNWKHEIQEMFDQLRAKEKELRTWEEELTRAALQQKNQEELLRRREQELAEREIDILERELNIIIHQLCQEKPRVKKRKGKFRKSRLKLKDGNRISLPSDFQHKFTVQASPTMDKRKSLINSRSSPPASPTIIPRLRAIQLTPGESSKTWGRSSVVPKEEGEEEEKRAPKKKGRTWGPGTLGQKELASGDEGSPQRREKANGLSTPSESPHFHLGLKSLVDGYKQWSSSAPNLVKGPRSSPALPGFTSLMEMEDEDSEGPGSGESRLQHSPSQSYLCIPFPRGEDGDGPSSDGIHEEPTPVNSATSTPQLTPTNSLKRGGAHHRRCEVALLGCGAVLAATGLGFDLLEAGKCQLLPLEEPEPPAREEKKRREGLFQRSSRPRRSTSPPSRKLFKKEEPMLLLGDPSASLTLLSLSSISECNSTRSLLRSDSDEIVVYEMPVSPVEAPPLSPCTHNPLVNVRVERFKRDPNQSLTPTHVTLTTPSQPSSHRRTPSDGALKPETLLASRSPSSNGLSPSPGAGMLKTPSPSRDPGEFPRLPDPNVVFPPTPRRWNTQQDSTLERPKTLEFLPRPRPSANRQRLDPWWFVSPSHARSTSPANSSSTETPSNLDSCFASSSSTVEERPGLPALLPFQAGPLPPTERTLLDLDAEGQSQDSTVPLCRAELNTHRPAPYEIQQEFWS
MAP kinase-interacting serine/threonine-protein kinase 1 (Homo sapiens), sequence (Q9BUB5 whole entry, looked up): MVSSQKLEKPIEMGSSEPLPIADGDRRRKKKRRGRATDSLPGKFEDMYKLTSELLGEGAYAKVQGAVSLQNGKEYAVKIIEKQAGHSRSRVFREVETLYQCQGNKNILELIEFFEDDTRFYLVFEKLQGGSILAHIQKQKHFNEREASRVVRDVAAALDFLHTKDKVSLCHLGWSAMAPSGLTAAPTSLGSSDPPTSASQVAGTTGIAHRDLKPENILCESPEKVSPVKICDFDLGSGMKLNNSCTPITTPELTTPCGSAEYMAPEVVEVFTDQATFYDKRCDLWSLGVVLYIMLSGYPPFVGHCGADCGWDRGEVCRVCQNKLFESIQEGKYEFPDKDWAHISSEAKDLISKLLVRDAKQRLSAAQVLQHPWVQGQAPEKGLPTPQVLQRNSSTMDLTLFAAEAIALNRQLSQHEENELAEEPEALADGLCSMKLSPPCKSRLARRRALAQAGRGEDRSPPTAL
Aurora kinase B (Homo sapiens), sequence (Q96GD4 whole entry): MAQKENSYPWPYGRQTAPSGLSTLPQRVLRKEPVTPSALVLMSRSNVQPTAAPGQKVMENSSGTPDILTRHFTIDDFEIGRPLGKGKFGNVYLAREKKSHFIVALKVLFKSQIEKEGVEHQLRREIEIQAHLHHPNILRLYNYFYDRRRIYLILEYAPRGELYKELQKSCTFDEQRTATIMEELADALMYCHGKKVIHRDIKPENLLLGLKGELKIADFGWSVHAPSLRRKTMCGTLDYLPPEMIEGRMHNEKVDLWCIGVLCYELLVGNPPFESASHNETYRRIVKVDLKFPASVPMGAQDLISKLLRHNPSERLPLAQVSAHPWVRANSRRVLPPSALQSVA

| Activity [1] | Activity [2] | Activity [3] | Activity [4] | Activity [5] | Activity [6] | Activity [7] | Activity [8] | Activity [9] | Activity [10] | Activity [11] | Activity [12] | Activity [13] | Activity [14] | Activity [15] | Activity [16] | Activity [17] | Activity [18] | SMILES |
| --- | --- | --- | --- | --- | --- | --- | --- | --- | --- | --- | --- | --- | --- | --- | --- | --- | --- | --- |
| 69% | 100% | 41% | 100% | 84% | 98% | 100% | 98% | 95% | 59% | 87% | 75% | 99% | 59% | 100% | 82% | 100% | 60% | CN(C)CCCC(=O)Nc1ccc2c(C#N)cnc(Nc3cccc(Br)c3)c2c1 |
| 84% | 47% | 33% | 99% | 75% | 89% | 100% | 100% | 100% | 58% | 82% | 79% | 51% | 73% | 81% | 61% | 78% | 61% | CN(C)C/C=C/C(=O)Nc1ccc2c(C#N)cnc(Nc3cccc(Br)c3)c2c1 |
| 86% | 79% | 42% | 100% | 68% | 100% | 100% | 90% | 83% | 54% | 91% | 83% | 100% | 65% | 95% | 95% | 100% | 49% | CN1CCN(CCC(=O)Nc2ccc3c(C#N)cnc(Nc4cccc(Br)c4)c3c2)CC1 |
